Published values pooled from the literature.
Protocols differ between the studies behind these lines.

CCOC(=O)c1c(NC(=O)CNC(C)C)sc2c1CCCCC2  half-life (male mouse, brain; intraperitoneal, 100 mg/kg, single dose): 124 min
CN(C)C1(CNC(=O)c2ccc3c(c2)CCN3C(=O)c2ccccc2)CCOCC1  concentration (male C57BL/6 mouse, brain; intraperitoneal, 50 mg/kg, 2 h): 39 ng/g
CC(C)CC(=O)OC[C@H]1O[C@@](C#N)(c2ccc3c(N)ncnn23)[C@H](O)[C@@H]1O  hepatocyte CLint (metabolic stability; dog, hepatocytes; 5 µM): > 318 µL/min/10⁶ cells
CC(C)=CCC[C@](C)(O[C@@H]1O[C@H](CO)[C@@H](O)[C@H](O)[C@H]1O)[C@H]1CC[C@]2(C)[C@@H]1[C@H](O)C[C@@H]1[C@@]3(C)CC[C@H](O)C(C)(C)[C@@H]3CC[C@]12C  half-life (mouse, plasma; oral, 10 mg/kg): 840 min
CC(C)[C@]12O[C@H]1[C@@H]1O[C@]13[C@]1(O[C@H]1C[C@H]1C4=C(CC[C@@]13C)C(=O)OC4)[C@@H]2O  half-life (SCID mouse, plasma; intravenous, 0.6 mg/kg): 9.6 min
Cc1ncsc1-c1ccc([C@H](CC(=O)NCCOCCOCCOCCOCCOCCC(=O)N2CCC(Nc3cc(C(=O)NC[C@H](O)CN4CCc5ccccc5C4)ncn3)CC2)NC(=O)[C@@H]2C[C@@H](O)CN2C(=O)[C@@H](NC(=O)C2(F)CC2)C(C)(C)C)cc1  concentration (male Swiss mouse, plasma; intraperitoneal, 50 mg/kg, 8 h, single dose): > 200 nM
Cc1[nH]c(C)c(S(=O)(=O)Nc2ccc(S(F)(F)(F)(F)F)cc2)c1C(=O)N1CCC(F)(F)C1  half-life (mouse, plasma; intraperitoneal, 40 mg/kg): 158 min
COc1cc(C(=O)c2nc(-c3cccc4[nH]ccc34)c[nH]2)cc(OC)c1OC  half-life (male CD-1 mouse, plasma; intraperitoneal, 15 mg/kg): 57 min
